Data: ChEMBL document CHEMBL1122720, “Synthesis and neuroleptic activity of N-[(1-ethyl-2-pyrrolidinyl)methyl]-2-methoxy-5-sulfonamidobenzamide s” (J Med Chem, 1984)

Assays:
[1] = Toxicity in mice following p.o. administration.; assay type: organism-based; conditions: mouse, in vivo, po
Procedure, shortened: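 Groups of 10 mice received the drug orally. Deaths were scored on day 7 after dosing, and LD50 (mg/kg) was obtained by graphical interpolation.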

Mus musculus = test: Inhibition of apomorphine induced climbing in mice following p.o. administration.; assay type: functional; conditions: po
Procedure, shortened: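 Mice in two to three groups of 10 got the drug orally as a gum arabic suspension, then apomorphine 1 mg/kg s.c. 60 min later. Each mouse was caged in wire mesh and watched for 3 min from 20 min after apomorphine for wall-climbing, judged against a control group. ED50 (mg/kg) came from regression analysis.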

Canis familiaris = test: Inhibition of apomorphine induced emesis in dogs following p.o. administration.; assay type: functional; conditions: Canis lupus familiaris, po
Procedure, shortened: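 Dogs were fasted and dosed 1 h before apomorphine 0.1 mg/kg s.c. Vomits within 30 min were counted and compared with the same dog's count 2 weeks earlier. ED50 was found by the up-and-down method.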

| Structure (SMILES) | LD50 [1] [mg/kg] | ED50 (Mus musculus) [mg/kg] | ED50 (Canis familiaris) [mg/kg] |
| --- | --- | --- | --- |
| CCN1CCCC1CNC(=O)c1cc(NS(=O)(=O)NC)c(C)cc1OC (stereo unspecified) | > 1000 | > 50 | > 1 |
| CCN1CCCC1CNC(=O)c1cc(NS(C)(=O)=O)c(C)cc1OC (stereo unspecified) | 750 | 35.6 | 1 |
| CCN1CCCC1CNC(=O)c1cc(NS(=O)(=O)NC)c(Cl)cc1OC (stereo unspecified) | > 1000 | > 50 | > 1 |
| CCN1CCCC1CNC(=O)c1cc(NS(=O)(=O)NC)ccc1OC (stereo unspecified) | > 1000 | > 50 | > 1 |
| CCN1CCCC1CNC(=O)c1cc(NS(N)(=O)=O)ccc1OC (stereo unspecified) | > 1000 | > 50 | 10 |
| CCN1CCCC1CNC(=O)c1cc(NS(=O)(=O)N(C)C)ccc1OC (stereo unspecified) | 750 | > 50 | 1 |
| CCN1CCCC1CNC(=O)c1cc(N(C)S(C)(=O)=O)ccc1OC (stereo unspecified) | > 1000 | 22.9 | 0.17 |
| CCN1CCCC1CNC(=O)c1cc(N(C)S(N)(=O)=O)c(C)cc1OC (stereo unspecified) | > 1000 | > 50 | 1 |
| CCN1CCCC1CNC(=O)c1cc(NS(C)(=O)=O)c(Cl)cc1OC (stereo unspecified) | > 1000 | 9.1 | 0.1 |
| CCN1CCCC1CNC(=O)c1cc(NS(N)(=O)=O)c(C)cc1OC (stereo unspecified) | > 1000 | > 50 | > 1 |
| CCN1CCCC1CNC(=O)c1cc(N(C)S(=O)(=O)N(C)C)ccc1OC (stereo unspecified) | 750 | 36.2 | 1 |
| CCN1CCCC1CNC(=O)c1cc(NS(=O)(=O)N(C)C)c(Cl)cc1OC (stereo unspecified) | > 1000 | 8.3 | 0.05 |
| CCN1CCCC1CNC(=O)c1cc(N(C)S(N)(=O)=O)c(Cl)cc1OC (stereo unspecified) | > 1000 | > 50 | 1 |
| CCN1CCCC1CNC(=O)c1cc(NS(=O)(=O)N(C)C)c(C)cc1OC (stereo unspecified) | > 1000 | 13.3 | 0.05 |
| CCN1CCCC1CNC(=O)c1cc(N(C)S(C)(=O)=O)c(C)cc1OC (stereo unspecified) | > 1000 | 26.1 | 1 |
| CCN1CCCC1CNC(=O)c1cc(N(C)S(=O)(=O)N(C)C)c(C)cc1OC (stereo unspecified) | 750 | > 50 | 1 |
| CCN1CCCC1CNC(=O)c1cc(N(C)S(=O)(=O)N(C)C)c(Cl)cc1OC (stereo unspecified) | 750 | 31.8 | 0.1 |
| CCN1CCCC1CNC(=O)c1cc(N(C)S(N)(=O)=O)ccc1OC (stereo unspecified) | > 1000 | > 50 | 1 |
| CCN1CCCC1CNC(=O)c1cc(N(C)S(C)(=O)=O)c(Cl)cc1OC (stereo unspecified) | > 500 | 7.7 | 0.1 |
| CCN1CCCC1CNC(=O)c1cc(NS(C)(=O)=O)ccc1OC (stereo unspecified) | > 500 | > 50 | 2 |
| CCN1CCCC1CNC(=O)c1cc(NS(N)(=O)=O)c(Cl)cc1OC (stereo unspecified) | > 1000 | > 50 | 1 |
| CCN1CCCC1CNC(=O)c1cc(S(N)(=O)=O)ccc1OC (stereo unspecified) [SULPIRIDE] | > 3000 | 174 | 0.09 |
